Screens deposited in PubChem by Sanford-Burnham Center for Chemical Genomics.
SENP8 block-1 – human SENP8 protease inhibitors, primary screen, biochemical, fluorescence, Nedd8 protein substrate, uHTS | recombinant SENP8 | inhibition, % at 20 µM | actives 0.64% (n = 360,000); in the data active = inhibition mostly above about 40%, no sharp cut-off; inactive = mostly below about 27%
SENP7 block – SENP7 protease inhibitors, primary screen, biochemical, luminescence, uHTS. AID 434973, 2010. recombinant SENP7, Z-RLRGG-aminoluciferin luminescence, 40 min. actives 1.5% (n = 330,000). inhibition, % at 5 µM;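 active = inhibition above about 50% at the single test dose, limit read from the data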;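 also: plate controls were DMSO with enzyme for no effect and no enzyme buffer wells for full effect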
Target sequence (Q9BQF6 706-1050 limits assumed): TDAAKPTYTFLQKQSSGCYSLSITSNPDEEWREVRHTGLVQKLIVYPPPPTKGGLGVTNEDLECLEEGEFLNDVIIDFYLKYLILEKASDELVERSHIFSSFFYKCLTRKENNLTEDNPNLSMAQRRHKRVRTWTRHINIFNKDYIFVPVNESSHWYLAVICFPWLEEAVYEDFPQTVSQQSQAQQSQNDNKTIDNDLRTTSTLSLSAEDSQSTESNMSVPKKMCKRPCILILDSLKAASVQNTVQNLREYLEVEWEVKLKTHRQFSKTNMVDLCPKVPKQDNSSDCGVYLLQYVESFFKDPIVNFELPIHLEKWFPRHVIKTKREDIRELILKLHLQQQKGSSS
Apaf-1 inh – inhibitors of human Apaf-1 apoptosome, primary screen, biochemical, DEVD-Rh110 fluorescence, uHTS | Apoptotic protease-activating factor 1 (Homo sapiens), O14727 | reconstituted apoptosome caspase-3 activity | inhibition, % at 20 µM | actives 0.71% (n = 330,000); active = inhibition of at least 40% at 20 µM;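 also: plate controls were DMSO wells for no effect and DEVD-CHO caspase inhibitor wells for full effect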
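Assay system – apoptosome proteins · Medium – Hepes buffer, pH 7.5 · Also added – cytochrome c with DEVD-Rh110 · Timing – 30 min compound preincubation, 50 min activation, room temperature · Detection – Rh110 fluorescence, excitation 480 nm, emission 540 nm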
SENP1 inh – human SENP1 catalytic domain inhibitors, primary screen, biochemical, FRET, uHTS; Sentrin-specific protease 1 (Homo sapiens), Q9P0U3; recombinant SENP1 catalytic domain, CyPet-SUMO1-YPet FRET cleavage; inhibition, % at 10 µM; actives 0.21% (n = 360,000); AID 624204, 2012;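 active = inhibition at least 30% at 10 µM, raw YFP signal under a set limit, fluorescence ratio 0.5 to 1.5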;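 also: 0% = enzyme with DMSO and 100% = no enzyme wells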
Target sequence (Q9P0U3 419-644 limits assumed): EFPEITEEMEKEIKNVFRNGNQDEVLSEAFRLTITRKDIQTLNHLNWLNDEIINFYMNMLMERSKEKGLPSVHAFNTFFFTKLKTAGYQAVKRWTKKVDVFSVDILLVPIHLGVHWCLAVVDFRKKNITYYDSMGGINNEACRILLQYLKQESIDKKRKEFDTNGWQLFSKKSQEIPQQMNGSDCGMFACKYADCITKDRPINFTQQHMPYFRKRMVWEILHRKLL
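Test system: hSENP1 catalytic domain, recombinant; Amount: 20 pM final SENP1 enzyme; Medium: Tris pH 8 buffer plus EDTA, NaCl, BME, BSA, NP40, catalase; Schedule: 50 min enzyme reaction, room temperature, light-protected; Technique: FRET fluorescence in CFP and YFP emission channels; Controls: no-enzyme wells low, DMSO-plus-enzyme wells high control.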
SENP6 inh – SENP6 protease inhibitors, primary screen, biochemical, luminescence, uHTS. Recombinant SENP6 catalytic domain, aminoluciferin luminescence. actives 1.8% (n = 330,000). inhibition, % at 10 µM. AID 2599, 2010;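 active = inhibition above about 50% at the single tested dose, limit read from the data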;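 also: plate controls were DMSO wells with enzyme for no effect and DMSO wells lacking enzyme for full effect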
SENP8 block-2 – SENP8 protease inhibitors, primary screen, biochemical, luminescence; Sentrin-specific protease 8 (Homo sapiens), Q96LD8; purified SENP8, Z-RLRGG-aminoluciferin cleavage; inhibition, % at 10 µM; actives 1.2% (n = 330,000); in the data active = inhibition above about 50%
* marks the source's active call; other numbers are inactive results. A selection: hits, their analogues and other compounds. The true share with any hit is near 2.9%.

`O=C(Nc1sc2c(c1C(=O)O)CCC2)c1cccs1` gave SENP8 block-1 -73.3, SENP7 block 43.7, Apaf-1 inh 14.6, SENP1 inh -2.0, SENP6 inh 90.3* and SENP8 block-2 92.5*.
`Cc1ccc(OCc2ccc(C(=O)N3CCCC3)o2)c([N+](=O)[O-])c1` gave SENP8 block-1 13.3, SENP7 block -2.2, Apaf-1 inh 7.7, SENP1 inh -0.3, SENP6 inh 0.8 and SENP8 block-2 4.0.
C#CCOCCOCCOCCNc1nc(N2CCN(C(=O)CCCCCCCCCCNC(=O)[C@H]([C@@H](C)CC)n3cc(CCCCN=C(N)N)nn3)CC2)nc(N2CCN(C(=O)CCCCCCCCCCNC(=O)[C@H]([C@@H](C)CC)n3cc(CCCCN=C(N)N)nn3)CC2)n1 was read as SENP7 block 4.1, Apaf-1 inh 41.3*, SENP6 inh -61.8 and SENP8 block-2 -3.3.
For Cc1ccc(OCc2ccc(C(=O)O)o2)c([N+](=O)[O-])c1 the results were SENP8 block-1 30.2, SENP7 block 59.0*, Apaf-1 inh 0.1, SENP1 inh 1.0, SENP6 inh 77.1* and SENP8 block-2 71.9*.
For Cc1ccccc1C(=O)NCCN1CCOCC1 the results were SENP8 block-1 0.6, SENP7 block -15.3, Apaf-1 inh 5.6, SENP1 inh 1.6, SENP6 inh -19.6 and SENP8 block-2 -10.7.
For COc1cc(/C=C2\SC(=S)NC2=O)ccc1OS(=O)(=O)c1ccccc1 the results were SENP7 block 9.2, Apaf-1 inh 2.5, SENP6 inh 58.7* and SENP8 block-2 43.5.
For Nc1c(C(=O)N/N=C/c2ccc(Cl)cc2)cnn1-c1ccccc1 the results were SENP8 block-1 -40.5, SENP7 block 6.0, Apaf-1 inh 1.3, SENP1 inh 2.3, SENP6 inh 4.2 and SENP8 block-2 7.7.
Cc1cc(Cl)ccc1C(O)c1ncc(-c2ccc(Cl)cc2)[nH]1 (centres undefined) was read as SENP8 block-1 -2.4 and SENP1 inh 1.0.
Screening Cc1ccc(NC(=S)Nc2cccc3ccccc23)cc1F returned SENP8 block-1 -389.2, SENP7 block 48.6, Apaf-1 inh 88.9*, SENP1 inh -24.1, SENP6 inh 93.5* and SENP8 block-2 89.1*.
Screening NC(=O)c1cccc(-c2ccnc3c2CC(C(=O)Nc2cccc(Oc4ccccc4)c2)O3)c1 (centres undefined) returned SENP8 block-1 -1.6 and SENP1 inh 0.1.
`S=C(NCc1ccccc1)Nc1cccc2ccccc12` gave SENP8 block-1 -265.4, SENP7 block 2.7, Apaf-1 inh 20.3, SENP1 inh -0.3, SENP6 inh 14.2 and SENP8 block-2 13.9.
Clc1ccc(-c2[nH]ncc2N=Nc2ccccc2)cc1 was read as SENP8 block-1 19.3, SENP7 block 2.7, Apaf-1 inh 24.7, SENP1 inh 1.4, SENP6 inh -9.5 and SENP8 block-2 -7.0.
CC(=O)c1cccc(NC(=O)COC(=O)c2cccs2)c1 was read as SENP8 block-1 7.0, SENP7 block 5.0, Apaf-1 inh -15.2, SENP1 inh 0.4, SENP6 inh 7.7 and SENP8 block-2 2.9.
Screening COc1ccc(CCNc2ccc(C(=O)O)cc2[N+](=O)[O-])cc1OC returned SENP8 block-1 11.1, SENP7 block 12.3, Apaf-1 inh 4.2, SENP1 inh 2.3, SENP6 inh 17.8 and SENP8 block-2 1.1.
`CCCCc1nc(N2CCN(C(=O)c3ccco3)CC2)c(C#N)c2c1CCCC2` gave SENP8 block-1 -312.7, SENP7 block -14.4, Apaf-1 inh 41.8*, SENP1 inh -1.4, SENP6 inh -13.3 and SENP8 block-2 -9.3.
For Cc1csc(N=Nc2ccc(N(C)C)cc2)[n+]1[O-] the results were SENP8 block-1 11.0 and SENP1 inh -3.0.
CCOC(=O)C1CCN(C(=O)Nc2ccc3nc(-c4ccco4)c(-c4ccco4)nc3c2)CC1 was read as SENP8 block-1 -438.8, SENP7 block 6.0, Apaf-1 inh 69.8*, SENP1 inh -22.1, SENP6 inh -51.3 and SENP8 block-2 14.4.
For COc1cccc(-c2cc(C(F)(F)F)n3nc(N)nc3n2)c1 the results were SENP8 block-1 inactive, SENP7 block 3.8, Apaf-1 inh -44.3, SENP1 inh -78.1, SENP6 inh 6.5 and SENP8 block-2 2.2.
For CN=C1S/C(=C\c2ccc(N3CCOCC3)cc2C)C(=O)N1C the results were SENP8 block-1 -55.9, SENP7 block 5.6, Apaf-1 inh 5.7, SENP1 inh -33.5, SENP6 inh 6.5 and SENP8 block-2 -1.4.
O=C1C=C(Nc2cccc3cccnc23)c2ccccc2C1=O was read as SENP8 block-1 43.0*, SENP7 block 8.6, Apaf-1 inh 47.3*, SENP1 inh -20.8, SENP6 inh 33.0 and SENP8 block-2 9.5.
COC(=O)c1ccccc1NC(=O)COC(=O)c1ccccc1N=Nc1ccc(N(C)C)cc1 was read as SENP8 block-1 42.1*, SENP7 block 3.3, Apaf-1 inh 11.6, SENP1 inh 3.3, SENP6 inh -7.4 and SENP8 block-2 -0.3.
`NC(=S)N=Nc1c(O)n(C2OC(=O)c3ccccc32)c2ccccc12` (centres undefined) gave SENP8 block-1 49.3*, SENP7 block -0.5, Apaf-1 inh 5.9, SENP1 inh 3.0, SENP6 inh -6.5 and SENP8 block-2 -1.9.
`COc1ccc(CCNC(=O)CCC(=O)N2CCOc3ccccc32)cc1OC` gave SENP8 block-1 6.8, SENP7 block 2.9, Apaf-1 inh -11.4, SENP1 inh 3.0, SENP6 inh 14.8 and SENP8 block-2 7.4.
O=C1c2ccccc2C(=O)c2cc(N3CCCCC3)ccc21 was read as SENP8 block-1 43.7* and SENP1 inh 94.9*.
`Cc1sc2ncn(CC(=O)N3CCN(c4ccc(F)cc4)CC3)c(=O)c2c1S(=O)(=O)N1CCOCC1` gave SENP8 block-1 8.9, SENP7 block -7.2, Apaf-1 inh 5.6, SENP1 inh -0.1, SENP6 inh -2.3 and SENP8 block-2 1.4.
